In ChEMBL document CHEMBL4823260, “From High-Throughput Screening to Target Validation: Benzo[d]isothiazoles as Potent and Selective Agonists of Human Transient Receptor Potential Cation Channel Subfamily M Member 5 Possessing In Vivo Gastrointestinal Prokinetic Activity in Rodents” (J Med Chem, 2021):
Blank lines part the entries; values can stand above or below the compound they belong to.

Columns and labels:
[1] = Drug concentration in C57BL6 mouse plasma at 1 mg/kg, po administered as single dose measured after 6 to 48 hrs by LC-MS/MS analysis; assay type: ADME, organism-based; settings: in vivo, time 6-48 hrs
Procedure, shortened: (§1)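 Single oral dose of 1, 3 or 100 mg/kg in mouse. Plasma (ng/mL) and colon and ileum (ng/g) exposure sampled at 6, 24 and 48 h, and at 72 h for the top dose; mean values reported.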

[2] = Drug concentration in C57BL6 mouse colon at 1 mg/kg, po administered as single dose measured after 6 hrs by LC-MS/MS analysis; assay type: ADME, organism-based; settings: read-out: Ct; procedure, shortened: as §1
[3] = Drug concentration in C57BL6 mouse ileum at 1 mg/kg, po administered as single dose measured after 6 to 48 hrs by LC-MS/MS analysis; assay type: ADME, organism-based; settings: in vivo, time 6-48 hrs; procedure, shortened: as §1
[4] = Drug concentration in C57BL6 mouse plasma at 3 mg/kg, po administered as single dose measured after 6 to 48 hrs by LC-MS/MS analysis; assay type: ADME, organism-based; settings: in vivo, time 6-48 hrs; procedure, shortened: as §1
[5] = Drug concentration in C57BL6 mouse colon at 3 mg/kg, po administered as single dose measured after 6 hrs by LC-MS/MS analysis; assay type: ADME, organism-based; settings: read-out: Ct; procedure, shortened: as §1
[6] = Drug concentration in C57BL6 mouse colon at 3 mg/kg, po administered as single dose measured after 24 to 48 hrs by LC-MS/MS analysis; assay type: ADME, organism-based; settings: in vivo, time 24-48 hrs; procedure, shortened: as §1
[7] = Drug concentration in C57BL6 mouse ileum at 3 mg/kg, po administered as single dose measured after 6 to 48 hrs by LC-MS/MS analysis; assay type: ADME, organism-based; settings: in vivo, time 6-48 hrs; procedure, shortened: as §1
[8] = Drug concentration in C57BL6 mouse colon at 100 mg/kg, po administered as single dose measured after 6 hrs by LC-MS/MS analysis; assay type: ADME, organism-based; settings: read-out: Ct; procedure, shortened: as §1
[9] = Drug concentration in C57BL6 mouse colon at 100 mg/kg, po administered as single dose measured after 48 hrs by LC-MS/MS analysis; assay type: ADME, organism-based; settings: read-out: Ct; procedure, shortened: as §1
[10] = Drug concentration in C57BL6 mouse colon at 100 mg/kg, po administered as single dose measured after 72 hrs by LC-MS/MS analysis; assay type: ADME, organism-based; procedure, shortened: as §1
[11] = Drug concentration in C57BL6 mouse ileum at 100 mg/kg, po administered as single dose measured after 6 hrs by LC-MS/MS analysis; assay type: ADME, organism-based; settings: read-out: Ct; procedure, shortened: as §1
[12] = Drug concentration in C57BL6 mouse ileum at 100 mg/kg, po administered as single dose measured after 24 hrs by LC-MS/MS analysis; assay type: ADME, organism-based; settings: read-out: Ct; procedure, shortened: as §1
[13] = Drug concentration in C57BL6 mouse ileum at 100 mg/kg, po administered as single dose measured after 48 to 72 hrs by LC-MS/MS analysis; assay type: ADME, organism-based; settings: in vivo, time 48-72 hrs; procedure, shortened: as §1
Mus musculus [14] = assay: Gastroprokinetic activity in CD-1 mouse assessed as stimulation of gastrointestinal motility by measuring fecal number at 1 mg/kg, po measured after 3 hrs (reference value: 9.1 +/-1.1); assay type: functional
Mus musculus [15] = assay: Gastroprokinetic activity in CD-1 mouse assessed as stimulation of gastrointestinal motility by measuring fecal number at 10 mg/kg, po measured after 1 hrs (reference value: 3 +/-0.8); assay type: functional
Mus musculus [16] = assay: Gastroprokinetic activity in CD-1 mouse assessed as stimulation of gastrointestinal motility by measuring fecal number at 10 mg/kg, po measured after 2 hrs (reference value: 5.3 +/-0.7); assay type: functional
Mus musculus [17] = assay: Gastroprokinetic activity in CD-1 mouse assessed as stimulation of gastrointestinal motility by measuring fecal number at 10 mg/kg, po measured after 3 hrs (reference value: 9.1 +/-1.1); assay type: functional
Mus musculus [18] = assay: Gastroprokinetic activity in CD-1 mouse assessed as stimulation of gastrointestinal motility by measuring fecal number at 10 mg/kg, po measured after 6 hrs (reference value: 20.1 +/-1.4); assay type: functional
Mus musculus [19] = assay: Gastroprokinetic activity in CD-1 mouse assessed as stimulation of gastrointestinal motility by measuring fecal number at 100 mg/kg, po measured after 1 hrs (reference value: 3 +/-0.8); assay type: functional
Mus musculus [20] = assay: Gastroprokinetic activity in CD-1 mouse assessed as stimulation of gastrointestinal motility by measuring fecal number at 100 mg/kg, po measured after 3 hrs (reference value: 9.1 +/-1.1); assay type: functional
Mus musculus [21] = assay: Gastroprokinetic activity in CD-1 mouse assessed as stimulation of gastrointestinal motility by measuring total fecal weight at 1 mg/kg, po measured after 1 hrs (reference value: 0.08 +/-0.02 g); assay type: functional
Mus musculus [22] = assay: Gastroprokinetic activity in CD-1 mouse assessed as stimulation of gastrointestinal motility by measuring total fecal weight at 1 mg/kg, po measured after 2 hrs (reference value: 0.13 +/-0.02 g); assay type: functional
Mus musculus [23] = assay: Gastroprokinetic activity in CD-1 mouse assessed as stimulation of gastrointestinal motility by measuring total fecal weight at 1 mg/kg, po measured after 3 hrs (reference value: 0.21 +/-0.03 g); assay type: functional
Mus musculus [24] = assay: Gastroprokinetic activity in CD-1 mouse assessed as stimulation of gastrointestinal motility by measuring total fecal weight at 1 mg/kg, po measured after 6 hrs (reference value: 0.43 +/-0.05 g); assay type: functional
Mus musculus [25] = assay: Gastroprokinetic activity in CD-1 mouse assessed as stimulation of gastrointestinal motility by measuring total fecal weight at 10 mg/kg, po measured after 2 hrs (reference value: 0.13 +/-0.02 g); assay type: functional
Mus musculus [26] = assay: Gastroprokinetic activity in CD-1 mouse assessed as stimulation of gastrointestinal motility by measuring total fecal weight at 100 mg/kg, po measured after 3 hrs (reference value: 0.21 +/-0.03 g); assay type: functional
[27] = Toxicity in CD-1 mouse assessed as effect on behavioral change at 1 to 100 mg/kg, po measured up to 6 hrs; assay type: organism-based; settings: in vivo, dose 1-100 mg/kg
Procedure, shortened: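 CD-1 mice dosed orally at 1, 10 or 100 mg/kg or with formulation vehicle (N = 12/group). General health status, locomotion and general behaviour observed at 1, 2, 3 and 6 h after treatment, alongside fecal collection in single grid-floored cages.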

Mus musculus [28] = assay: Gastroprokinetic activity in CD-1 mouse assessed as stimulation of gastrointestinal motility by measuring total fecal weight at 10 mg/kg, po measured after 3 hrs (reference value: 0.21 +/-0.03 g)
[29] = Volume of distribution at steady state in CD-1 mouse at 1 mg/kg, iv measured up to 24 hrs; assay type: ADME, organism-based; settings: in vivo, read-out: Vdss
[30] = Half life in CD-1 mouse at 1 mg/kg, iv measured up to 24 hrs; assay type: ADME, organism-based; settings: in vivo
[31] = AUClast in CD-1 mouse at 1 mg/kg, iv measured up to 24 hrs; assay type: ADME, organism-based; set-up: route intravenous, dose 1 mg/kg, time <=24; settings: in vivo
[32] = Clast in CD-1 mouse at 10 mg/kg, po measured up to 24 hrs; assay type: ADME, organism-based; settings: in vivo, read-out: Clast
[33] = Oral bioavailability in CD-1 mouse at 10 mg/kg measured up to 24 hrs; assay type: ADME, organism-based; settings: in vivo
[34] = Protein binding in rat plasma assessed as unbound fraction measured after 5 hrs by equilibrium dialysis based HPLC/UPLC-MS/MS analysis; assay type: ADME, cell-free

Cp [1]: < 20 ng/mL
concentration at 6 h [2]: 63.8 ng/g
Ct [3]: < 20 ng/mL
Cp [4]: < 20 ng/mL
concentration at 6 h [5]: 143 ng/g
Ct [6]: < 20 ng/mL
Ct [7]: < 20 ng/mL
concentration at 6 h [8]: 2620 ng/g
concentration at 48 h [9]: 58 ng/g
concentration at 72 h [10]: < 20 ng/mL
concentration at 6 h [11]: 7380 ng/g
concentration at 24 h [12]: 202 ng/g
Ct [13]: < 20 ng/mL
Structure (SMILES): Clc1cnc(CNc2cc3sncc3cc2Cl)s1
Activity (Mus musculus [14]): 11.8
Activity (Mus musculus [15]): 3.4
Activity (Mus musculus [16]): 7.3
Activity (Mus musculus [17]): 10.3
Activity (Mus musculus [18]): 18.5
Activity (Mus musculus [19]): 4
Activity (Mus musculus [20]): 13
Activity (Mus musculus [21]): 0.09 g
Activity (Mus musculus [22]): 0.15 g
Activity (Mus musculus [23]): 0.23 g
Activity (Mus musculus [24]): 0.45 g
Activity (Mus musculus [25]): 0.18 g
Activity (Mus musculus [26]): 0.41 g
Activity [27]: Non-Toxic
Activity (Mus musculus [28]): 0.23 g

Vd [29]: 1.12 L/kg
half-life [30]: 48.6 min
AUClast [31]: 541 ng·h/mL
concentration at 24 h [32]: 2.76 ng/mL
bioavailability [33]: 1.54%
Structure (SMILES): Clc1cnc(CNc2ccc3cnsc3c2)s1

fraction unbound at 5 h [34]: < 0.01
Structure (SMILES): Clc1cnc(CNc2ccc3sncc3c2)s1
